In the EternaBench riboswitch data:

Tested on: MS2 coat protein
Assay: apparent Kd, MS2 coat protein; higher = weaker binding; RNA-MaP array; FMN 200 µM where present
Summary of the method: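 The apparent Kd is reported as the median of filtered per-cluster binding-curve fits. To get these curves, designs transcribed by stalled E. coli RNA polymerase on Illumina sequencing-chip clusters were titrated with SNAP-549-labelled MS2 coat protein from 0.7 or 1.5 nM, doubling to 3 µM. Titrations were run without and then with constant ligand in 100 mM Tris-HCl pH 7.5, 80 mM KCl, 4 mM MgCl2, BSA, DTT, yeast tRNA and Tween-20, and green signal was normalised to red-channel RNA signal and control-cluster median Fmax.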

[1] = designed as: OFF switch for flavin mononucleotide, no ligand
[2] = ligand present: flavin mononucleotide, designed as: OFF switch for flavin mononucleotide
[3] = designed as: ON switch for flavin mononucleotide, no ligand
[4] = ligand present: flavin mononucleotide, designed as: ON switch for flavin mononucleotide

Sequence	apparent Kd [1] [nM]	apparent Kd [2] [nM]	apparent Kd [3] [nM]	apparent Kd [4] [nM]
GCACGCUGGCGAGGAUAUAGACAUGAGGAUCACCCAUGUGGCGCACAUCGGGCCCUAGUCCUCAGCUAGAAGGCGCCUGUGAUA	328	228	–	–
GCUCUGUUAGGAUAUUUCGGCAUAGGUAUAACUUAAGCGUGAGAGAAGGAACAUGAGGAUCACCCAUGUUAAUC	19.9	77.5	–	–
GGAUUACAUGAGGAUCACCCAUGUGAGGAUAUCGAUGUCCUCAAUCCCGUGCGGGACUCGAGAAGGCACUUGGA	63	48.8	–	–
GUGGUGUAGAUACAGGAUAUGUUGCUCGUAACAUGAGGAUCACCCAUGUAUCUAUGAGAAUAAAUGCAGAAGGGUGCACACCACU	–	–	549	30.1
GUAGCUAUCGCAGGAUAUUCAUACCGGAAACGGACAUGAGGAUCACCCAUGUGGCGAAAGCCUUGGGAGAAGGCCGAUAGCUAC	–	–	1160	789
AAAUACCGGUGAGGAUAUUUAUAAUAGAACUUUAUGAUAUACAUGAGGAUCACCCAUGUUACUUUAAAGAAGGCAUCGGAUAAA	18.8	15	–	–
CCAAUUCUGGCAUCCUUAUUACAUGAGGAUCACCCAUGUUGUGAGGAUAUCCCAACCCACGGUCAGGAGAAGGCACAAAGAGGG	4.9	5.01	–	–
CAGAAACAUGAGGAUCACCCAUGUGAGGAUAUGCGUACGUUGUCCGUAGGCGACGUGCGCAGAAGGCACAAAGG	132	256	–	–
AGUGUGUGGCAGGAUAUGCUGUUGAUUCGGGCAGCAGAAGGGUCUACAUGAGGAUCACCCAUGUAAGCGGUUGA	257	413	–	–
GGGAACAUCGGAGGAUAUCAUGUAAAUACAUGAGGAUCACCCAUGUCGAUGGAGACAUCGGAGAUUGAGAAGGCCGAUGUACCG	–	–	173	9.66
AAAAAGGGAGGAUAUACAUGAGUAGAUCGUGUAAAAAAAAUACAUGAGGAUCACCCAUGUAGAAGGCCCAAAAA	231	88.2	–	–
GGAGAGGACAGAGGAUAUACGUGCUAGAGAUACUAGCAAAAUUUCCUCACAUGAGGAUCACCCAUGUAGAAGGCUGUCCUAUCG	16.6	309	–	–
AAAGGGAUUACGGAGGAUAUGGAAAAAAAAACAUGAGGAUCACCCAUGUCAAAAAAAAAAAAGGACCAGAAGGCCGUAAUCUCAAA	–	–	27.3	18.9
GGCACUAUCACAGGAUAUGCUUUCCUUUGGGAAGCAGAAGGGUGUAACAUGAGGAUCACCCAUGUGGUGCCAGGGCGUGAGCCC	–	–	114	10.9
UUGGACGUCGUAGGAUAUGUAGGAUAUUCCUACAUGAGGAUCACCCAUGUUGACAUGGAAGAGGGACAGAAGGACGAUGUCCAU	–	–	606	30.5
UAAGUCGGAAGAUAAUAAUGAAUACAUGAGGAUCACCCAUGUAAGGAUAUGCAGUGGAAUACACUGCAGAAGGUACAUACCGAC	16.1	21.4	–	–
UUACUAUCACAGAAGGCUAGAUAGUAUAUAGAUGGAGGAUAUGUGACAUGAGGAUCACCCAUGUUUCACCGACAUGAGGAUCAC	17.4	41.6	–	–
CUGUAGAGUUAGGAUAUCGGCGCGUGAGAAGUUUGAGAAGGGACCACAUGAGGAUCACCCAUGUGUCUUCACCU	14.7	15.7	–	–
AUGUACCGGUGAGGAUAUUUUUAAUAGAGCUUUAUGAUAUACAUGAGGAUCACCCAUGUUACUUUAAAGAAGGCAUCGGAUUAA	19	14	–	–
CGUAACUACAUAGGAUAUUGAUACAUGAGGAUCACCCAUGUUAUAGGGAUUAGUUUAAUAUUAAGCAAGAAGGAUGAAGUUACG	–	–	18.6	12.4
UUGGACGUCGUAGGAUAUGUAGGAUAUUCCUACAUGAGGAUCACCCAUGUUGACAUGGAAGAAGGACAGAAGGACGAUUUCCAU	–	–	284	5.41

Sequence	apparent Kd [1] [nM]	apparent Kd [2] [nM]	apparent Kd [3] [nM]	apparent Kd [4] [nM]
CUGCGUCGUGUUAGGAUAUCCAGCGGUGCGCGCCAGGAGAAGGAACAUGAGGAUCACCCAUGUAAACCGAUGGC	12.4	13.4	–	–
UUGCGCUGUCGAGAGGAUAUGCGGUGUUGGACAUGAGGAUCACCCAUGUUUGCGAUAGCUUUACGGUAGAAGGCUCUUCAGCUGC	–	–	63.9	35.9
GCUUAUAGAGGAUAUACAGAUUAUUACAUGAGGAUCACCCAUGUUCUUCAAUGUAUAUAUGUAGAAGGCUAAGGAU	61.5	257	–	–
GUAGCAUACCGAGGAUAUUCAUACCCGAAAGGGACAUGAGGAUCACCCAUGUGGCGAAAGCCUUGGGAGAAGGCGGAAUGCUAC	–	–	580	24.4
GGAGCUCACAUUAACAUGAGGAUCACCCAUGUCUCUAGACAUGAGGAUAUGGAUCCUAAUUGGAUCCAGAAGGCAUGGAGCUCC	–	–	1450	118
AACUCGUCAGGAUAUGCGCGCAGUUAAUACGCUUCGCAAUUGCAGAAGGGACAUGAGGAUCACCCAUGUAAAUA	32.1	33.1	–	–
GGGUUUGGAGGAUAUACAUGAGGAUCACCCAUGUAGGGUUUGGGUAUUCCCGGGCCCUGUAGAAGGCCGGGCCC	16.6	20.4	–	–
GACAGUGCAAUAAUAAUAAGAUCUACAUGAGGAUCACCCAUGUAGGAUAUCGUCAGGAAUACUGACGAGAAGGACAUAGCACUG	13.1	15	–	–
GUCAAGUGAGGAUAUGAUUGUACAACAGACUAGCGUCUGCAUCAGAAGGCACAUGAGGAUCACCCAUGUUUGUC	19.6	16.2	–	–
GUGUAGUGAGGAUAUCGUUGUUAGGAGGAGAAGGUAGGAGGCGAGAAGGCACAUGAGGAUCACCCAUGUAUGAG	35.1	23.7	–	–
UGGAAACAUGAGGAUCACCCAUGUAAAAGGUGGUUAGGAUAUGCAAAACGGAAAACGAAAGCAGAAGGGACAAAAA	–	–	412	302
UGUCGGAGCAGAGGAUAUUACAUGAGGAUCACCCAUGUAUGAACCAAUAGCUGGAAACAGCAAUGUUAGAAGGCUGCUCCGACA	5.23	6.86	–	–
CUACCUUAUGAGAAGGCGAUCAUGAAACAUGAUCGAGGAUAUCAUGUAAACAUGAGGAUCACCCAUGUAUGGGUAUUAUGGUAA	–	–	106	24.4
CAUGAUUGACGAGGAUAUUGUUCUACAUGGCGACGAGAAGGCGUCUGUCACAUGAGGAUCACCCAUGUGAGUCUGGUGAAUGAG	36.5	33.4	–	–
CUCAUGUUAGGAUAUGCGCUCGACCUAGUGGUCGAGCUCUAGCAGAAGGAACAUGAGGAUCACCCAUGUUUGCA	63.3	19.6	–	–
CAUGUGAGCGAGGAUAUUUUACGGGAAACUUUCAGAGAAGGCGCUACAUGAGGAUCACCCAUGUCCGUCAGUCC	41.7	94.8	–	–
AUUUAUUAGUAAGGAUAUACUAGCGAUUUGCUUGUAGAAGGUACAGUCUUAUGUAUAACAUGUUAACAUGAGGAUCACCCAUGU	–	–	44.4	27.5
UUUUUAUUUGCAGGAUAUUGUAUUUUAUUACAUCAAGAAGGGCAUUACAUGAGGAUCACCCAUGUCAUCCUAUGGUUAACUAGU	9.62	9.77	–	–
GGGAGUGAAGGAUAUACAUGAGGAUCACCCAUGUGGGAGGAGAGAGGUGAGGAGGCUGGUAGAAGGUCAGGAUG	60.2	51.2	–	–
CUUAUGUGAGGAUAUCAGUAGUGAUACGAUAGUAUUACUGCUGAGAAGGCACAUGAGGAUCACCCAUGUUCCUC	117	422	–	–
UUAAUUAACAAGAAGGCUUACAUGAGGAUCACCCAUGUUGUACAUGGAUAAAGAGGAUAUUGCUAAUAAUUAUUUAUCUUAAUU	61.5	37.3	–	–
